In ChEMBL document CHEMBL5724801, “EUbOPEN Chemogenomics Library - Multiplex” (2024):
“And” between values parts separate entries of the source, which are not always exact repeats. Equal values may be shown once.

Test system: U2OS
Experiment: Multiplex assay against U2OS
Format: toxicity, cell-based
Conditions: human
Procedure, shortened: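 Compound was added to live cells that had been stained at seeding with Hoechst33342, BioTracker Green Microtubule Cytoskeleton Dye, MitoTracker Red and Annexin V Alexa Fluor 680, and imaging followed on a CQ1 microscope at 37°C and 5% CO2. CellPathfinder machine-learning gating divided cells into Hoechst high-intensity objects or normal cells, normal cells into healthy, pyknosed or fragmented nuclei, and pyknosed cells into mitotic or apoptotic. Tubulin, mitochondrial-mass and membrane-permeability phenotypes are per cents of healthy-nucleus cells.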

[1] = 12 h, 1 µM, compound concentration 1 uM
[2] = 12 h, 10 µM, compound concentration 10 uM
[3] = 24 h, 1 µM, compound concentration 1 uM
[4] = 24 h, 10 µM, compound concentration 10 uM
[5] = 48 h, 1 µM, compound concentration 1 uM
[6] = 48 h, 10 µM, compound concentration 10 uM

## O=C(NCCN1CCC(n2c(=O)[nH]c3cc(Cl)ccc32)CC1)c1ccc(F)cc1 [HALOPEMIDE]
[1]
  Population Apoptotic (%): 95% and 50%
  Population Fragmented Nuclei (%): 24% and 13%
  Population Healthy Nuclei (%): 65% and 79%
  Population Hoechst High Intensity Objects (%): 1% and 0%
  Population Membrane Permeable-Phenotype (%): 6% and 7%
  Population Mitochondria Different-Phenotype (%): 1% and 2%
  Population Normal (%): 98% and 100%
  Population Pyknosed Nuclei (%): 10% and 7%
  Population Tubulin-Different-Phenotype (%): 2% and 3%
  Total Cell Count: 209 and 105
[2]
  Population Apoptotic (%): 68% and 61%
  Population Fragmented Nuclei (%): 19% and 12%
  Population Healthy Nuclei (%): 65% and 78%
  Population Hoechst High Intensity Objects (%): 4% and 1%
  Population Membrane Permeable-Phenotype (%): 23% and 26%
  Population Mitochondria Different-Phenotype (%): 11% and 32%
  Population Mitotic Cells (%): 31% and 38%
  Population Normal (%): 95% and 98%
  Population Pyknosed Nuclei (%): 15% and 8%
  Population Tubulin-Different-Phenotype (%): 15% and 27%
  Total Cell Count: 244 and 152
[3]
  Population Apoptotic (%): 91% and 81%
  Population Fragmented Nuclei (%): 22% and 15%
  Population Healthy Nuclei (%): 68% and 72%
  Population Hoechst High Intensity Objects (%): 1% and 0%
  Population Membrane Permeable-Phenotype (%): 6% and 10%
  Population Mitochondria Different-Phenotype (%): 1% and 3%
  Population Mitotic Cells (%): 8% and 18%
  Population Normal (%): 98% and 99%
  Population Pyknosed Nuclei (%): 9% and 12%
  Population Tubulin-Different-Phenotype (%): 1% and 8%
  Total Cell Count: 241 and 132
[4]
  Population Apoptotic (%): 75% and 63%
  Population Fragmented Nuclei (%): 17% and 16%
  Population Healthy Nuclei (%): 64% and 71%
  Population Hoechst High Intensity Objects (%): 2% and 3%
  Population Membrane Permeable-Phenotype (%): 15% and 26%
  Population Mitochondria Different-Phenotype (%): 10% and 23%
  Population Mitotic Cells (%): 25% and 36%
  Population Normal (%): 97% and 96%
  Population Pyknosed Nuclei (%): 18% and 12%
  Population Tubulin-Different-Phenotype (%): 7% and 21%
  Total Cell Count: 271 and 159
[5]
  Population Apoptotic (%): 68% and 95%
  Population Fragmented Nuclei (%): 16% and 17%
  Population Healthy Nuclei (%): 75% and 69%
  Population Hoechst High Intensity Objects (%): 2% and 1%
  Population Membrane Permeable-Phenotype (%): 4% and 9%
  Population Mitochondria Different-Phenotype (%): 2% and 5%
  Population Normal (%): 97% and 98%
  Population Pyknosed Nuclei (%): 7% and 12%
  Population Tubulin-Different-Phenotype (%): 2% and 6%
  Total Cell Count: 337 and 187
[6]
  Population Apoptotic (%): 81% and 77%
  Population Fragmented Nuclei (%): 15% and 13%
  Population Healthy Nuclei (%): 69% and 67%
  Population Hoechst High Intensity Objects (%): 3% and 6%
  Population Membrane Permeable-Phenotype (%): 10% and 16%
  Population Mitochondria Different-Phenotype (%): 5% and 12%
  Population Mitotic Cells (%): 18% and 22%
  Population Normal (%): 96% and 93%
  Population Pyknosed Nuclei (%): 14% and 18%
  Population Tubulin-Different-Phenotype (%): 5% and 6%
  Total Cell Count: 382 and 197

## COc1c(Nc2ccc(S(C)(=O)=O)nc2C)ncnc1OC1CCN(C(=O)OC(C)C)CC1 [ADP-597]
[1]
  Population Apoptotic (%): 82% and 75%
  Population Fragmented Nuclei (%): 23% and 13%
  Population Healthy Nuclei (%): 68% and 78%
  Population Hoechst High Intensity Objects (%): 2% and 3%
  Population Membrane Permeable-Phenotype (%): 7% and 11%
  Population Mitochondria Different-Phenotype (%): 1%
  Population Mitotic Cells (%): 17% and 25%
  Population Normal (%): 97% and 96%
  Population Pyknosed Nuclei (%): 8%
  Population Tubulin-Different-Phenotype (%): 5% and 2%
  Total Cell Count: 208 and 95
[2]
  Population Apoptotic (%): 93% and 85%
  Population Fragmented Nuclei (%): 27% and 10%
  Population Healthy Nuclei (%): 60% and 77%
  Population Hoechst High Intensity Objects (%): 8% and 4%
  Population Membrane Permeable-Phenotype (%): 7%
  Population Mitochondria Different-Phenotype (%): 2% and 3%
  Population Mitotic Cells (%): 6% and 14%
  Population Normal (%): 91% and 95%
  Population Pyknosed Nuclei (%): 11%
  Population Tubulin-Different-Phenotype (%): 4% and 1%
  Total Cell Count: 266 and 128
[3]
  Population Apoptotic (%): 88% and 80%
  Population Fragmented Nuclei (%): 24% and 12%
  Population Healthy Nuclei (%): 67% and 79%
  Population Hoechst High Intensity Objects (%): 3%
  Population Membrane Permeable-Phenotype (%): 7% and 8%
  Population Mitochondria Different-Phenotype (%): 3%
  Population Mitotic Cells (%): 11% and 20%
  Population Normal (%): 96%
  Population Pyknosed Nuclei (%): 7% and 8%
  Population Tubulin-Different-Phenotype (%): 3% and 5%
  Total Cell Count: 239 and 129
[4]
  Population Apoptotic (%): 88% and 83%
  Population Fragmented Nuclei (%): 30% and 11%
  Population Healthy Nuclei (%): 61% and 80%
  Population Hoechst High Intensity Objects (%): 6% and 5%
  Population Membrane Permeable-Phenotype (%): 8% and 6%
  Population Mitochondria Different-Phenotype (%): 2% and 4%
  Population Mitotic Cells (%): 12% and 16%
  Population Normal (%): 93% and 94%
  Population Pyknosed Nuclei (%): 8%
  Population Tubulin-Different-Phenotype (%): 4% and 1%
  Total Cell Count: 305 and 155
[5]
  Population Apoptotic (%): 80% and 81%
  Population Fragmented Nuclei (%): 19% and 20%
  Population Healthy Nuclei (%): 72% and 67%
  Population Hoechst High Intensity Objects (%): 2%
  Population Membrane Permeable-Phenotype (%): 6% and 5%
  Population Mitochondria Different-Phenotype (%): 5% and 4%
  Population Mitotic Cells (%): 19% and 18%
  Population Normal (%): 97%
  Population Pyknosed Nuclei (%): 7% and 12%
  Population Tubulin-Different-Phenotype (%): 2%
  Total Cell Count: 339 and 185
[6]
  Population Apoptotic (%): 79% and 92%
  Population Fragmented Nuclei (%): 24% and 10%
  Population Healthy Nuclei (%): 62% and 77%
  Population Hoechst High Intensity Objects (%): 6% and 3%
  Population Membrane Permeable-Phenotype (%): 6% and 4%
  Population Mitochondria Different-Phenotype (%): 4% and 0%
  Population Mitotic Cells (%): 20% and 8%
  Population Normal (%): 93% and 96%
  Population Pyknosed Nuclei (%): 13% and 11%
  Population Tubulin-Different-Phenotype (%): 2%
  Total Cell Count: 356 and 223
